Assay results reported in ChEMBL document CHEMBL1145101, “Macrocyclization in the design of Grb2 SH2 domain-binding ligands exhibiting high potency in whole-cell systems” (J Med Chem, 2003).

Tests used:
[1] = (§1) Growth inhibition against MDA-453 breast cancer cells; assay type: functional, cell-based; details: Homo sapiens, Cancer cell lines
Method in brief: (§2)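 MDA-453 cells seeded at 500 per well and kept in IMEM with 10% fetal bovine serum at 37 °C under 5% CO₂. Inhibitor dilutions were added, with fresh drug solution each day for 5 days. Growth was read by MTT (0.5 mg/mL, 4 h), then medium removed and dissolved cells read at 570 nm. Results are expressed as percent of no-drug control.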

MDA-MB-453 = test: as §1; assay type: functional, cell-based; details: Homo sapiens; method in brief: as §2
[2] = target: Growth factor receptor-bound protein 2 (Homo sapiens, UniProt P62993); test: Inhibition against Growth factor receptor bound protein 2 binding using ELISA technique
Method in brief: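 Competition ELISA: biotinylated SHC-derived Grb2 SH2-binding phosphopeptide bound at 20 ng/mL to plates overnight, then blocked with 5% BSA in TBS. Recombinant Grb2 SH2-GST fusion was preincubated with serial inhibitor dilutions, then added. After washing with 0.1% BSA/TBS, bound protein was detected with anti-GST and alkaline phosphatase-conjugated secondary, using p-nitrophenyl phosphate colorimetry. Each compound had at least three determinations, with a positive control.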

Sequence of Growth factor receptor-bound protein 2 (P62993 whole entry, the tested form may be a part): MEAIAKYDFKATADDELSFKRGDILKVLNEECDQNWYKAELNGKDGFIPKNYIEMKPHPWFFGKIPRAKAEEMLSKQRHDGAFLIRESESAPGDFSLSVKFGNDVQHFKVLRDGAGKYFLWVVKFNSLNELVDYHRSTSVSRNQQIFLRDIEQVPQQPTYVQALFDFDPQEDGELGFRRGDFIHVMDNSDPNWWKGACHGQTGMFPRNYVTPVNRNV

Structure (SMILES)	IC50 [1] [nM]	IC50 (MDA-MB-453) [nM]	IC50 [2] [nM]
NC(=O)C[C@H](NC(=O)C1(NC(=O)[C@H](Cc2ccc(CP(=O)(O)O)cc2)NC(=O)C(=O)O)CCCCC1)C(=O)NCCCC1=c2ccccc2=CCC1	5000	–	–
NC(=O)C[C@@H]1NC(=O)C2(CCCCC2)NC(=O)[C@@H](CC(=O)O)[C@@H](c2ccc(CP(=O)(O)O)cc2)/C=C/C[C@@H](CC2=c3ccccc3=CCC2)CNC1=O	–	800	2
NC(=O)C[C@@H]1NC(=O)C2(CCCCC2)NC(=O)C[C@@H](c2ccc(CP(=O)(O)O)cc2)/C=C/C[C@@H](CC2=c3ccccc3=CCC2)CNC1=O	–	–	20
CC1(C)NC(=O)[C@@H](CC(=O)O)[C@@H](c2ccc(CP(=O)(O)O)cc2)/C=C/C[C@@H](CC2=c3ccccc3=CCC2)CNC(=O)[C@H](CC(N)=O)NC1=O	–	8000	8
NC(=O)C[C@@H]1NC(=O)C2(CCCCC2)NC(=O)C[C@@H](c2ccc(CP(=O)(O)O)cc2)C/C=C/C[C@@H](Cc2cccc3ccccc23)CNC1=O	–	> 50000	> 10000
